Values after ≈ are worked out from the molar mass of the structure shown.
Columns and labels:
Proteus vulgaris = test: In vitro minimum inhibitory concentration was measured against Proteus vulgaris 1028BC (beta lactamase producer) strain.; format: functional
How it was run: (§1)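 Streptococci were tested on brain heart infusion agar plus 20 units/mL catalase, Proteus on Mueller-Hinton with 3% agar, and others on Mueller-Hinton agar. Inocula were 100-fold-diluted overnight cultures, about 3 × 10^4 CFU/spot, read after overnight incubation at 36 °C.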

Enterobacter cloacae [1] = test: In vitro minimum inhibitory concentration was measured against Enterobacter cloacae p99 (beta lactamase producer) strain.; format: functional
Serratia marcescens = test: In vitro minimum inhibitory concentration was measured against Serratia marcescens 1071(beta lactamase producer) strain.; format: functional; how it was run: as §1
[2] = tested on: Penicillin-binding protein 3 (Escherichia coli); test: Affinity for penicillin binding protein 3 of Escherichia coli UB1005 (DC0) was evaluated.; design: unit not given here
Escherichia coli [3] = test: In vitro minimum inhibitory concentration was measured against Escherichia coli TEM-1 (Beta lactamase producer) strain.; format: functional; how it was run: as §1
Escherichia coli [4] = test: In vitro minimum inhibitory concentration was measured against Escherichia coli 257 strain.; format: functional; how it was run: as §1
Citrobacter freundii = test: In vitro minimum inhibitory concentration was measured against Citrobacter freundii BS-16 (beta lactamase producer) strain.; format: functional
How it was run: as §1, with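 “MICs were determined by agar dilution with 2-fold dilutions giving final 128–0.0156 µg/mL, extended to 0.000977 µg/mL where needed. Streptococci” for “Streptococci”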

[5] = molecular target: T1, Penicillin-binding protein 1B (Escherichia coli K-12) (UniProt P02919); test: Affinity for penicillin binding protein 1b of Escherichia coli UB1005 (DC0) was evaluated.; design: unit not given here
T1 sequence (whole entry): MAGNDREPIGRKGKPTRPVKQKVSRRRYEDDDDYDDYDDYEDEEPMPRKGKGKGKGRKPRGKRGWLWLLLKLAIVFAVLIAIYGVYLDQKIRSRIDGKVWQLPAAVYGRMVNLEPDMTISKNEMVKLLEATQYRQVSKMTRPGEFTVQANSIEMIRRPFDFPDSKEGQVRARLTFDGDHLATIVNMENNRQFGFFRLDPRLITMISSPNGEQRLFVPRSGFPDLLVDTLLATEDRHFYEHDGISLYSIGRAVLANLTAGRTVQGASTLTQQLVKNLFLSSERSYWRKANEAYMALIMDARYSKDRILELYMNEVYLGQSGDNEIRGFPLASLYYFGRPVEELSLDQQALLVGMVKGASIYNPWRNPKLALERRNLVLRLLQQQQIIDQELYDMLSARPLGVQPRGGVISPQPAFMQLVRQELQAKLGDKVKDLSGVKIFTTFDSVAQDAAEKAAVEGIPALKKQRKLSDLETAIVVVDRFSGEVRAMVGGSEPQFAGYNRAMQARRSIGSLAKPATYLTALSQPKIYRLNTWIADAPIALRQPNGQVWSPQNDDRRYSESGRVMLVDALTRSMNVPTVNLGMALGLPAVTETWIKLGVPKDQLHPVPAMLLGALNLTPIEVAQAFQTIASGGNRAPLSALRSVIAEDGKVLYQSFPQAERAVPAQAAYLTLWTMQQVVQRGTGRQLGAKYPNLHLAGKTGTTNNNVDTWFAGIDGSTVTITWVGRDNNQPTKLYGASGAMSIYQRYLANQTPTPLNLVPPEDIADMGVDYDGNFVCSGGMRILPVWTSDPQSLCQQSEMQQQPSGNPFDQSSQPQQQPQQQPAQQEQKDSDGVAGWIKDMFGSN
How it was run: (§2)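 Solubilised membranes from sonicated E. coli UB1005 served as the binding-protein source. Binding was read as inhibition of [14C]penicillin G binding.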

Enterococcus faecalis = test: In vitro minimum inhibitory concentration was measured against Enterococcus faecalis ATCC 29212 strain.; format: functional; how it was run: as §1
Klebsiella pneumoniae = test: In vitro minimum inhibitory concentration was measured against Klebsiella pneumoniae A strain.; format: functional; how it was run: as §1
Escherichia coli [6] = test: In vitro minimum inhibitory concentration was measured against Escherichia coli ATCC 25922 strain.; format: functional; how it was run: as §1
[7] = molecular target: T2, Penicillin-binding protein 1A (Escherichia coli K-12) (UniProt P02918); test: Affinity for penicillin binding protein 1a of Escherichia coli UB1005 (DC0) was evaluated.; design: unit not given here; how it was run: as §2
T2 sequence (whole entry): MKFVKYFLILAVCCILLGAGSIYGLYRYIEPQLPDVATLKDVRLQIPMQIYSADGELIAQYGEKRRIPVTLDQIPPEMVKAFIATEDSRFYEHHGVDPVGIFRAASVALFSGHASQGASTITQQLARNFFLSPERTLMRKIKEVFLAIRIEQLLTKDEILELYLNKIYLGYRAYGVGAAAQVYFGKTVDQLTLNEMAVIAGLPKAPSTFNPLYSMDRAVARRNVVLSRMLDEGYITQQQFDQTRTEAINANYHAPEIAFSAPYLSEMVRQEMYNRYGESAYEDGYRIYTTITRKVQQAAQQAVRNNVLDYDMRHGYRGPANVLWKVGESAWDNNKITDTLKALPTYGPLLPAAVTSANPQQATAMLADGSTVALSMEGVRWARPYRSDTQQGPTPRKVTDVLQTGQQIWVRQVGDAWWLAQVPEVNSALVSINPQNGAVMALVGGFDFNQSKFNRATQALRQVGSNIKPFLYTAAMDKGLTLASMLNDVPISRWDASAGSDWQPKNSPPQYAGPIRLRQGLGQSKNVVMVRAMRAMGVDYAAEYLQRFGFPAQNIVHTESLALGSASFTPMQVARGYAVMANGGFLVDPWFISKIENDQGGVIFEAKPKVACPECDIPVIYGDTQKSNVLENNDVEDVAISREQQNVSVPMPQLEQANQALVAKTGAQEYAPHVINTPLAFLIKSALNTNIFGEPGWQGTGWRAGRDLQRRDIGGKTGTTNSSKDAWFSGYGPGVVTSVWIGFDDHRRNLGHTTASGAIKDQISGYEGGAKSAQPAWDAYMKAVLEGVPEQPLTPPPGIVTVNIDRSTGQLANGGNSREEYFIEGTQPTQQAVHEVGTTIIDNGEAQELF

Staphylococcus aureus [8] = test: In vitro minimum inhibitory concentration was measured against Staphylococcus aureus smith strain.; format: functional
Enterobacter cloacae [9] = test: In vitro minimum inhibitory concentration was measured against Enterobacter cloacae 5699 strain.; format: functional
[10] = molecular target: T3, Peptidoglycan D,D-transpeptidase MrdA (Escherichia coli K-12) (UniProt P0AD65); test: Affinity for penicillin binding protein 2 of Escherichia coli UB1005 (DC0) was evaluated.; design: unit not given here; how it was run: as §2
T3 sequence (whole entry): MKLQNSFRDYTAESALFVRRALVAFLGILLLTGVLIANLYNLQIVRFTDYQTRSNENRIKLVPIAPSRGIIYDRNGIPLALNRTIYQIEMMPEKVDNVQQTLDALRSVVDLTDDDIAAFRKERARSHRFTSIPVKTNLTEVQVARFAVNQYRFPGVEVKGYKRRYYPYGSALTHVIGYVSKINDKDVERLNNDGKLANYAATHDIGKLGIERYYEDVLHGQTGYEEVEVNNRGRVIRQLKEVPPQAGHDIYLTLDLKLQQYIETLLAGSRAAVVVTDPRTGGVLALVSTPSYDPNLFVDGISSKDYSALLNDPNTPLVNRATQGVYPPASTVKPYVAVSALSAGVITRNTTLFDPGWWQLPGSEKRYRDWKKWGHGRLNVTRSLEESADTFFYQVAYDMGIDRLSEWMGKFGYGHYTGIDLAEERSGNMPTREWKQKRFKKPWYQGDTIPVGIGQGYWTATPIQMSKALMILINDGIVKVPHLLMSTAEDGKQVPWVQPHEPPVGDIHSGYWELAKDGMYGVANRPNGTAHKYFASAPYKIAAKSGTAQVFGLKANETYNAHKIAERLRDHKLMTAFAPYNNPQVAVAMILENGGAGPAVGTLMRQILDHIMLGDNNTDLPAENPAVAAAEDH

Escherichia coli [11] = test: Minimum inhibitory concentration for DC2, a permeability mutant
How it was run: as §1, with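 “MICs were determined by agar dilution with 2-fold dilutions giving final 128–0.0156 µg/mL, extended to 0.000977 µg/mL where needed. Streptococci” for “Streptococci”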

Staphylococcus aureus [12] = test: In vitro minimum inhibitory concentration was measured against Staphylococcus aureus 753 (Methicillin resistant) strain.; format: functional
Streptococcus pyogenes = test: In vitro minimum inhibitory concentration was measured against Streptococcus pyogenes 4 strain.; format: functional; how it was run: as §1
Micrococcus luteus = test: In vitro minimum inhibitory concentration was measured against Micrococcus luteus ATCC 9341 strain.; format: functional; how it was run: as §1
Proteus mirabilis = test: In vitro minimum inhibitory concentration was measured against Proteus mirabilis 90 strain.; format: functional; how it was run: as §1
Pseudomonas aeruginosa [13] = test: In vitro minimum inhibitory concentration was measured against Pseudomonas aeruginosa 8780 strain.; format: functional; how it was run: as §1
Streptococcus pneumoniae = test: In vitro minimum inhibitory concentration was measured against Streptococcus pneumoniae 6301 strain; format: functional; how it was run: as §1
Escherichia coli [14] = test: Minimum inhibitory concentration against E. coli UB1005 (DC0)
Staphylococcus aureus [15] = test: In vitro minimum inhibitory concentration was measured against Staphylococcus aureus 67-0 (Methicillin resistant) strain.; format: functional
Pseudomonas aeruginosa [16] = test: In vitro minimum inhibitory concentration was measured against Pseudomonas aeruginosa 18S/H strain.; format: functional; how it was run: as §1
[17] = molecular target: T2, Penicillin-binding protein 1A (Escherichia coli K-12); test: Affinity against penicillin binding protein 1a of Escherichia coli UB1005 (DC0) was evaluated.
How it was run: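 Solubilized membranes from sonicated E. coli UB1005 were used. Binding to penicillin-binding proteins was measured as inhibition of [14C]penicillin G binding.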

Compound | MIC (Proteus vulgaris) [µg/mL] | MIC (Enterobacter cloacae [1]) [µg/mL] | MIC (Serratia marcescens) [µg/mL] | Binding affinity [2] | MIC (Escherichia coli [3]) [µg/mL] | MIC (Escherichia coli [4]) [µg/mL] | MIC (Citrobacter freundii) [µg/mL] | Binding affinity [5] | MIC (Enterococcus faecalis) [µg/mL] | MIC (Klebsiella pneumoniae) [µg/mL] | MIC (Escherichia coli [6]) [µg/mL] | Binding affinity [7] | MIC (Staphylococcus aureus [8]) [µg/mL] | MIC (Enterobacter cloacae [9]) [µg/mL] | Binding affinity [10] | MIC (Escherichia coli [11]) [µg/mL] | MIC (Staphylococcus aureus [12]) [µg/mL] | MIC (Streptococcus pyogenes) [µg/mL] | MIC (Micrococcus luteus) [µg/mL] | MIC (Proteus mirabilis) [µg/mL] | other results
Nc1nc(/C(=N/OCC(=O)O)C(=O)N[C@@H]2C(=O)N3C(C(=O)O)=C(CN4CCN(c5cc6c(cc5F)c(=O)c(C(=O)O)cn6C5CC5)CC4)CS[C@H]23)cs1 | 1 (≈ 1.3 µM) | 0.25 (≈ 0.324 µM) | 2 (≈ 2.59 µM) | 2 | 0.5 (≈ 0.649 µM) | 0.25 (≈ 0.324 µM) | 1 (≈ 1.3 µM) | > 100 | 16 (≈ 20.8 µM) | 1 (≈ 1.3 µM) | 0.5 (≈ 0.649 µM) | > 100 | 8 (≈ 10.4 µM) | 1 (≈ 1.3 µM) | > 100 | 4 (≈ 5.19 µM) | 8 (≈ 10.4 µM) | 0.125 (≈ 0.162 µM) | 1 (≈ 1.3 µM) | 2 (≈ 2.59 µM) | MIC (Pseudomonas aeruginosa [13]): 8 µg/mL (≈ 10.4 µM); MIC (Streptococcus pneumoniae): 0.25 µg/mL (≈ 0.324 µM); MIC (Escherichia coli [14]): 2 µg/mL (≈ 2.59 µM); MIC (Staphylococcus aureus [15]): 32 µg/mL (≈ 41.5 µM); MIC (Pseudomonas aeruginosa [16]): 4 µg/mL (≈ 5.19 µM)
CC(C)(O/N=C(\C(=O)N[C@@H]1C(=O)N2C(C(=O)[O-])=C(C[n+]3ccccc3)CS[C@H]12)c1csc(N)n1)C(=O)O |  |  |  |  |  |  |  | 10 |  |  |  |  |  |  | > 100 |  |  |  |  |  | Binding affinity [17]: 10; MIC (Escherichia coli [14]): 0.125 µg/mL (≈ 0.229 µM)
CC(C)(O/N=C(\C(=O)N[C@@H]1C(=O)N2C(C(=O)O)=C(CN3CCN(c4cc5c(cc4F)c(=O)c(C(=O)O)cn5C4CC4)CC3)CS[C@H]12)c1csc(N)n1)C(=O)O | 1 (≈ 1.25 µM) | 0.5 (≈ 0.626 µM) | 1 (≈ 1.25 µM) | 2 | 0.5 (≈ 0.626 µM) | 0.25 (≈ 0.313 µM) | 0.125 (≈ 0.156 µM) | 100 | 8 (≈ 10 µM) | 0.5 (≈ 0.626 µM) | 0.25 (≈ 0.313 µM) | 100 | 8 (≈ 10 µM) | 1 (≈ 1.25 µM) | 100 | 0.25 (≈ 0.313 µM) | 8 (≈ 10 µM) | 0.25 (≈ 0.313 µM) | 2 (≈ 2.5 µM) | 2 (≈ 2.5 µM) | MIC (Pseudomonas aeruginosa [13]): 8 µg/mL (≈ 10 µM); MIC (Streptococcus pneumoniae): 0.25 µg/mL (≈ 0.313 µM); MIC (Escherichia coli [14]): 4 µg/mL (≈ 5.01 µM); MIC (Staphylococcus aureus [15]): 16 µg/mL (≈ 20 µM); MIC (Pseudomonas aeruginosa [16]): 2 µg/mL (≈ 2.5 µM)
CO/N=C(\C(=O)N[C@@H]1C(=O)N2C(C(=O)O)=C(CN3CCNCC3)CS[C@H]12)c1csc(N)n1 | > 128 | 128 (≈ 266 µM) | 8 (≈ 16.6 µM) | 100 | 0.5 (≈ 1.04 µM) | 0.25 (≈ 0.519 µM) | 128 (≈ 266 µM) | 100 | 4 (≈ 8.31 µM) | 0.125 (≈ 0.26 µM) | 0.25 (≈ 0.519 µM) | > 100 | 4 (≈ 8.31 µM) | 0.5 (≈ 1.04 µM) | > 100 | 0.25 (≈ 0.519 µM) | > 128 | 0.031 (≈ 0.0644 µM) | 0.25 (≈ 0.519 µM) | 0.5 (≈ 1.04 µM) | MIC (Pseudomonas aeruginosa [13]): 64 µg/mL (≈ 133 µM); MIC (Streptococcus pneumoniae): 0.063 µg/mL (≈ 0.131 µM); MIC (Staphylococcus aureus [15]): > 128 µg/mL; MIC (Pseudomonas aeruginosa [16]): > 128 µg/mL

Source: ChEMBL document CHEMBL1127320, “Dual-action cephalosporins incorporating a 3'-tertiary-amine-linked quinolone” (J Med Chem, 1994)
